# Screening results (PubChem BioAssay)
# Hits are enriched below; roughly 1.6% of the tested compounds scored in any of these assays.
# LEDGF integ inh = blocks HIV-1 LEDGF/p75-dependent DNA integration; actives 0.64% (n = 370,000); TR-FRET IN-LEDGF/p75 DNA integration, Eu/Cy5; inhibition, % at 3.7 µM;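 active = inhibition above the screen-wide mean plus 3 SD, cut at about 13% in these data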;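 note: signal is the Cy5 over europium emission ratio at 671 and 618 nm; 0% = plate median of compound wells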
# MBD2 DNA inh = blocks human MBD2 binding to methylated DNA; Q9UBB5; TR-FRET, MBD2 binding to methylated oligonucleotide; inhibition, % at 4.4 µM; actives 0.31% (n = 370,000); AID 686964; in the data active = inhibition above about 13%
# TDP2 absorb = blocks human TDP2 phosphodiesterase activity. actives 0.34% (n = 370,000). O95551. inhibition, % at 12.8 µM. recombinant TDP2, T5PNP hydrolysis, p-nitrophenol absorbance 415 nm;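 active = inhibition above the mean of all tested compounds plus 3 SD, set per campaign, cut at about 25% in these data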;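 note: 0% = DMSO with enzyme and 100% = buffer with substrate but no TDP2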
# Target sequence (O95551 whole entry, looked up): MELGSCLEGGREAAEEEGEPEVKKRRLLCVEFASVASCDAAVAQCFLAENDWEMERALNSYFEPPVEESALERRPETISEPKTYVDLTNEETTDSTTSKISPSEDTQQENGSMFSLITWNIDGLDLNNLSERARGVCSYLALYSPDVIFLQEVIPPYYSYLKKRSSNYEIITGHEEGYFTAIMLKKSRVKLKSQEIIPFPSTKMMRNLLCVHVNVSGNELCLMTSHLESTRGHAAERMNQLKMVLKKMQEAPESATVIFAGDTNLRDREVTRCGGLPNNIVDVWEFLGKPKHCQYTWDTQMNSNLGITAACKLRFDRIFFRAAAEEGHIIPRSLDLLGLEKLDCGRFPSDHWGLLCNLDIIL
#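 Material: recombinant human TDP2; quantity: TDP2 enzyme at 120 nM final; medium: Tris-HCl pH 7.5 with MgCl2; compound: single concentration, 12.8 µM nominal, with 1% DMSO; incubation: 2 h enzyme incubation at 37 °C; signal: epi absorbance; measure: percent inhibition; benchmarks: high control without enzyme, low control DMSO plus TDP2; repeats: singlicate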
# UHRF1 MBD2 ctr = UHRF1 methyl-DNA binding inhibition | actives 0.75% (n = 370,000) | AID 687016 | inhibition, % at 4.4 µM | UHRF1 binding to methylated oligo, TR-FRET; in the data active = inhibition above about 21%;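 note: UHRF1 SRA domain binding a hemimethylated CpG hairpin DNA probe; 0% = median of test compound wells and 100% = reference inhibitor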
# IN multimer act = HIV-1 integrase multimerization activation, counter-screen; shares compounds with LEDGF integ inh; TR-FRET HIV-1 integrase multimerization, biochemical; activation, % at 7.7 µM; actives 17% (n = 2,000); AID 1053131; in the data active = activation above about 8.9%
# TRFRET interf = optically interferes with TR-FRET readout in LEDGF counter-screen. shares compounds with LEDGF integ inh. TR-FRET optical interference counterscreen, HIV-1 IN multimerization. inhibition, % at 7.7 µM. 2,000 tested, under 10 active. AID 1053135;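 active = inhibition above the mean over all tested compounds plus 3 SD, which no compound reached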;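 note: 0% = integrase with antibodies and DMSO and 100% = antibodies without integrase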
# LEDGF integ conf = confirmation of HIV-1 LEDGF/p75-dependent integration inhibitors | shares compounds with LEDGF integ inh | TR-FRET LEDGF/p75-dependent HIV-1 integration, biochemical | inhibition, % at 3.7 µM | actives 36% (n = 2,000) | AID 1053136; in the data active = inhibition above about 14%
# * = called active by the depositor; nt = not tested or not shown.
SMILES,LEDGF integ inh,MBD2 DNA inh,TDP2 absorb,UHRF1 MBD2 ctr,IN multimer act,TRFRET interf,LEDGF integ conf
COc1ccc(NC(=S)Nc2cccc3cnccc23)cc1,0,-7,16,-3,nt,nt,nt
O=C1CC(c2ccc(O)c(O)c2)Oc2cc(O)cc(O)c21 (stereo not drawn),13*,0,2,1,3,-13,23*
Cc1cccc(-c2ccc3[nH]c4c(c3c2)CCN2C[C@@H]([C@H](C)OC(=O)Nc3ccccc3C)[C@@H](N(C)C(=O)Nc3ccccc3C)C[C@@H]42)c1,56*,2,-1,0,2,-5,-5
COCCNCC(O)CON=C1c2ccccc2-c2ccccc21 (stereo not drawn),3,-1,4,-9,nt,nt,nt
CN=c1scc(C)n1/N=C/c1ccc(O)c(O)c1O,57*,4,6,5,33*,-168,40*
CCCN(CCC)C(=S)NC(=O)c1ccc(-c2ccccc2)cc1,26*,2,-2,0,1,-7,35*
COc1ccccc1CN1CCCC(N2CCN(c3ccccc3OC)CC2)C1 (stereo not drawn),0,0,15,1,nt,nt,nt
Cc1ccccc1CN1CCCCC(NC(=O)c2ccc3ccccc3c2)C1=O (stereo not drawn),-3,1,-3,1,nt,nt,nt
C[C@@H]1COc2cc(N3CCCC3)ccc2S(=O)(=O)N1C,-1,8,-9,4,nt,nt,nt
O=c1c(O[C@H]2O[C@@H](CO)[C@H](O)[C@@H](O)[C@@H]2O)c(-c2ccc(O)cc2)oc2cc(O)cc(O)c12,-3,4,-8,0,nt,nt,nt
c1coc(-c2ccnc3nc(-n4cccc4)nn23)c1,17*,6,-5,-6,1,-5,8
NCCCCCNC(=O)/C=N\O,34*,6,2,1,-1,4,-8
O=S(=O)(O)c1ccc(O)c2cc(Nc3ccccc3)ccc12,87*,70*,24,92*,66*,-236,77*
CN(C)c1cccc(/C=C2\CC3(OC(=O)C4CCCC4)CCCN2C3)c1 (stereo not drawn),-2,4,0,1,nt,nt,nt
CCC[C@H]1[C@@H](NC(=O)c2ccc(N(C)C)cc2)CC[C@@]23CCCN2C(=O)CCC[C@@H]13,5,-6,0,2,nt,nt,nt
O=C(CS(=O)(=O)Cc1ccccc1)Nc1ccc(Cl)cn1,88*,7,15,0,5,-19,2
CC(=O)c1ccc(-c2cnc3c(NC=O)cc(-c4cnn(C)c4)cn23)cc1,24*,-11,3,-10,-1,7,4
CC(C)(C)c1ccc(C#C[C@@H]2C=C[C@@H](O)[C@@H](COC(=O)Nc3ccccc3)O2)cc1,0,0,-5,-1,nt,nt,nt
Cc1ccc(-n2c(SCC(=O)c3ccccc3Br)nnc2-c2ccncc2)cc1,-2,6,1,0,nt,nt,nt
CCOC(=O)c1ccc2c(c1)C1C=CCC1C(C(=O)OCC)N2 (stereo not drawn),0,-4,-3,-2,nt,nt,nt
Cc1cccc2c1CCC1CN(Cc3ccccc3)S(=O)(=O)N21 (stereo not drawn),3,7,3,1,nt,nt,nt
CN1CCN(CP(=O)(N2CCOCC2)N2CCOCC2)CC1,27*,-3,2,-1,6,-21,3
COC(=O)[C@]12C[C@H](CC(=O)N3CCSCC3)C(=O)N(Cc3ccco3)C1=C[C@H](C1CCCC1)O[C@@H]2C,1,-4,2,-4,nt,nt,nt
COc1ccccc1S(=O)(=O)N(C)C[C@H]1OCc2cnnn2CCCC(=O)N([C@@H](C)CO)C[C@@H]1C,53*,-1,11,-2,0,0,-17
CCOC(=O)CCCCC(=O)c1[nH]c(=O)[nH]c1CN1CCOCC1,17*,-4,-2,-1,0,-1,13
CCNC(=O)N1c2ccc(OCC)cc2C(C)=CC1(C)C,7,-1,11,-7,nt,nt,nt
O=C(COC(=O)C1CCN(S(=O)(=O)c2ccc3c(c2)OCCO3)CC1)NC1CCCCC1,-1,1,1,0,nt,nt,nt
CC1C=CC=CCCC=CC=CC=CC=CC(OC2O[C@H](C)[C@@H](O)[C@H](N)[C@@H]2O)CC(O)C(C(=O)O)C(O)CC(=O)CC(O)C(O)CCC(O)CC(O)CC(O)CC(=O)OC(C)C(C)C1O (stereo partly drawn),26*,-4,-2,4,0,-2,43*
